The nature of series [1]: Bioavailability in mouse (nude) (dose 0.4% Methylcellulose (MC) as vehicle 25 mg/kg). In kind it is ADME, organism-based. Conditions: in vivo.
Series [2] is described as follows: Half life was administered by using 20%aqueous hydroxypropyl-beta-cyclodextrin (HPbetaCD) as vehicle to nude mice at a dose of 25mpk,. It is filed as ADME, organism-based. Conditions: mouse, in vivo, 25 mg/kg.
A short description of series [3]: Area under curve was determined using 0.4% Methyl cellulose (MC) as vehicle. Compound was administered orally to nude mice at a dose of 25 mg/kg. It is filed as ADME, organism-based. Also on record: dose 25 mg/kg, route oral. As to conditions: mouse, in vivo, po. In short, it runs like this:
(§1)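 Nude mice were dosed at 25 mpk, intravenously or orally as the line states, in 20% aqueous hydroxypropyl-β-cyclodextrin or 0.4% aqueous methyl cellulose. Serum was sampled over 24 h. Each time point came from sera of different animals.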

A short description of series [4]: Maximum concentration (Cmax) using 0.4% Methyl cellulose (MC) as vehicle. compound was administered intravenously to nude mice at a dose of 25 mg/kg. In kind it is ADME, organism-based. Details: dose 25 mg/kg, route intravenous. As to conditions: mouse, in vivo, iv. The procedure, abridged: as §1
Series [5] in a line: Maximum concentration (Cmax) using 0.4% Methyl cellulose (MC) as vehicle. compound was administered orally to nude mice at a dose of 25 mg/kg. As to conditions: mouse, in vivo, po. It is filed as ADME, organism-based. Details: dose 25 mg/kg, route oral. In short, it runs like this:
as §1

Series [6] can be described thus: Maximum concentration (Cmax) using 20%aqueous hydroxypropyl-beta-cyclodextrin (HPbetaCD) as vehicle. compound was administered intravenously to nude mice at a dose of 25 mg/kg. In kind it is ADME, organism-based. Also on record: dose 25 mg/kg, route intravenous. As to conditions: mouse, in vivo, iv. In short, it runs like this: as §1
Series [7] can be described thus: Maximum concentration (Cmax) using 20%aqueous hydroxypropyl-beta-cyclodextrin (HPbetaCD) as vehicle. compound was administered orally to nude mice at a dose of 25 mg/kg. It is filed as ADME, organism-based. Also on record: dose 25 mg/kg, route oral. Conditions: mouse, in vivo, po. In short, it runs like this:
as §1

The nature of series [8]: Area under curve was determined using 20%aqueous hydroxypropyl-beta-cyclodextrin (HPbetaCD) as vehicle. Compound was administered orally to nude mice at a dose of 25 mg/kg. In kind it is ADME, organism-based. Details: dose 25 mg/kg, route oral. Conditions: mouse, in vivo, po. In short, it runs like this: as §1
Series [9] is described as follows: Area under curve was determined using 0.4% Methyl cellulose (MC) as vehicle. Compound was administered intravenously to nude mice at a dose of 25 mg/kg. In kind it is ADME, organism-based. Details: dose 25 mg/kg, route intravenous. Conditions: mouse, in vivo, iv. The procedure, abridged:
as §1

Series [10] is described as follows: Area under curve was determined using 20%aqueous hydroxypropyl-beta-cyclodextrin (HPbetaCD) as vehicle. Compound was administered intravenously to nude mice at a dose of 25 mg/kg. In kind it is ADME, organism-based. Details: dose 25 mg/kg, route intravenous. As to conditions: mouse, in vivo, iv. In short, it runs like this:
as §1

Series [11] can be described thus: Bioavailability in mouse (nude) using 20% aqueous hydroxypropyl-beta-cyclodextrin (HPbetaCD) as vehicle 25 mg/kg. In kind it is ADME, organism-based. As to conditions: nude, in vivo.
In series [12] the target is T1, Protein farnesyltransferase (Homo sapiens, UniProt P49354+P49356). As to the kind of experiment: Effect on Ras processing in Cos-1 monkey kidney cells expressing either H-Ras-Val 12-CVLS or H-Ras-Val12. It is filed as functional, cell-based, Cercopithecidae. The procedure, abridged: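 Ras processing was tested in Cos-1 monkey kidney cells transiently expressing H-Ras-Val12-CVLS or H-Ras-Val12. IC50 values are single-point determinations.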

In the next series the test system is NIH-3T3 (Mus musculus). The series can be described thus: inhibition of tumor colony formation in soft agar.
Series [13] can be described thus: Area under curve was determined using 20%aqueous hydroxypropyl-beta-cyclodextrin (HPbetaCD) as vehicle. Compound was administered intravenously to nude mice at a dose of 25 mg/kg (run time 7 hr). Also on record: dose 25 mg/kg, route intravenous. It is filed as ADME, organism-based. As to conditions: mouse, in vivo, iv. In short, it runs like this:
(§2)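 Nude mice received 25 mpk in 20% aqueous hydroxypropyl-β-cyclodextrin, by the route the line gives. Serum was collected over a shortened 7-h run rather than 24 h. Each time point used sera from different animals.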

The nature of series [14]: Area under curve was determined using 20%aqueous hydroxypropyl-beta-cyclodextrin (HPbetaCD) as vehicle. Compound was administered orally to nude mice at a dose of 25 mg/kg (run time 7 hr). In kind it is ADME, organism-based. Also on record: dose 25 mg/kg, route oral. As to conditions: mouse, in vivo, po. The procedure, abridged: as §2
Series [15] deals with T1, Protein farnesyltransferase. The series can be described thus: Inhibition of [3H]FPP incorporation into His6-H-Ras-CVLS by farnesyl transferase. It is filed as protein-complex assay.
Series [16] shares this target. The series can be described thus: Inhibitory activity against Hras Farnesyltransferase (FPT). It is filed as protein-complex assay.

One may read the half-life as how long it takes for the measured level to halve. For orientation: AUC means the area under the concentration-time curve, a measure of exposure. In general, Cmax refers to the peak of the concentration-time curve. What is called IC50 is the concentration that gives 50% inhibition.

Take `O=C(CC1CCN(C(=O)c2cc[n+]([O-])cc2)CC1)N1CCC([C@H]2c3ncc(Br)cc3CCc3cc(Cl)cc(Br)c32)CC1`: the results for the bioavailability in series [1] and in [11] were 14.6% and 115%, respectively. This compound had a half-life in series [2] of 72 min. The exposure (AUC) in series [3] was 2000 ng·h/mL; in series [8], 15700 ng·h/mL; in series [9], 13700 ng·h/mL; in series [10] it was 13700 ng·h/mL. Moreover, the maximum concentration (Cmax) in series [4] stood at 19.8 µM; in [5], 1.07 µM; in series [6], 19.8 µM; in series [7], 9810 nM.
In series [2], `O=C(CC1CCN(C(=O)Cn2cncn2)CC1)N1CCC([C@H]2c3ncc(Br)cc3CCc3cc(Cl)cc(Br)c32)CC1` had a half-life of 16.8 min. Further, the IC50 in series [12] is less than 10 nM; with NIH-3T3 (Mus musculus), 110 nM. For the same compound, the peak concentration (Cmax) in [6] is 22.6 µM; in series [7], 2150 nM. Also, the area under the curve (AUC) at 7 h came out at 10100 ng·h/mL in [13] and 1970 ng·h/mL in series [14]. Also, the bioavailability in [11] came out at 19.5%.
The compound `NC(=O)CN1CCC(CC(=O)N2CCC([C@H]3c4ncc(Br)cc4CCc4cc(Cl)cc(Br)c43)CC2)CC1` gave a half-life in [2] of 240 min. The results for the half-maximal inhibitory concentration (IC50) (in series [12]; in the series on NIH-3T3 (Mus musculus); in series [15]) were 6 nM, 70 nM and 2.1 nM, respectively. In addition, the figures for the Cmax in series [6] and in series [7] were 30 µM and 1940 nM, respectively. Further, the values for the AUC in series [8] and in series [10] were 12200 ng·h/mL and 20300 ng·h/mL, respectively. Moreover, the bioavailability in series [11] turned out to be 60.2%.
As to `O=C(O)CNC(=O)N1CCC(CC(=O)N2CCC([C@H]3c4ncc(Br)cc4CCc4cc(Cl)cc(Br)c43)CC2)CC1`, the half-maximal inhibitory concentration (IC50) in the series on NIH-3T3 (Mus musculus) is greater than 500 nM.
In series [2], `CN(C)S(=O)(=O)N1CCC(CC(=O)N2CCC([C@H]3c4ncc(Br)cc4CCc4cc(Cl)cc(Br)c43)CC2)CC1` showed a half-life of 78 min. The figures for the IC50 (in series [12]; in the series with NIH-3T3 (Mus musculus); in series [15]) were 9 nM, 100 nM and 7.8 nM, respectively. For the same compound, the figures for the maximum concentration (Cmax) in series [6] and in [7] were 30 µM and 490 nM, respectively. The AUC in [8] is 100 ng·h/mL; in series [10], 5950 ng·h/mL. Besides, in [11], the bioavailability was 1.7%.
In the case of `CCN(CC)C(=O)CN1CCC(CC(=O)N2CCC([C@H]3c4ncc(Br)cc4CCc4cc(Cl)cc(Br)c43)CC2)CC1`, the half-maximal inhibitory concentration (IC50) stood at 40 nM in series [12] and 300 nM with NIH-3T3 (Mus musculus).
Turning to `O=C(CC1CCN(C(=O)Cn2cccc2)CC1)N1CCC([C@H]2c3ncc(Br)cc3CCc3cc(Cl)cc(Br)c32)CC1`, the 50% inhibitory concentration (IC50) in [16] came out at 4.3 nM; in series [12], 9 nM; with NIH-3T3 (Mus musculus), 460 nM.
`NC(=O)N1CCC(CC(=O)N2CCC([C@H]3c4ncc(Br)cc4CCc4cc(Cl)cc(Br)c43)CC2)CC1` [LONAFARNIB] had a half-life in [2] of 84 min. In addition, the AUC in [3] stood at 41400 ng·h/mL; in series [8] it was 24100 ng·h/mL; in series [10] it was 31800 ng·h/mL. For the same compound, the Cmax in [5] was determined as 16.6 µM; in [6] it was 20 µM; in series [7] it was 8840 nM. Moreover, the IC50 in the series with NIH-3T3 (Mus musculus) came to 75 nM. Besides, the bioavailability in [11] was found to be 75.8%.
In turn, `C[C@H](N)C(=O)N1CCC(CC(=O)N2CCC([C@H]3c4ncc(Br)cc4CCc4cc(Cl)cc(Br)c43)CC2)CC1` displayed an IC50 in [12] of 140 nM.
As for `O=C(CC1CCN(S(=O)(=O)Cc2ccccc2)CC1)N1CCC([C@H]2c3ncc(Br)cc3CCc3cc(Cl)cc(Br)c32)CC1`, the IC50 in [16] amounted to 17.1 nM; in series [12], 350 nM.
In turn, `CNC(=O)N1CCC(CC(=O)N2CCC([C@H]3c4ncc(Br)cc4CCc4cc(Cl)cc(Br)c43)CC2)CC1` came in with a half-inhibitory concentration (IC50) in the series on NIH-3T3 (Mus musculus) of 100 nM.
In the case of `NC(=O)CNC(=O)N1CCC(CC(=O)N2CCC([C@H]3c4ncc(Br)cc4CCc4cc(Cl)cc(Br)c43)CC2)CC1`, the half-inhibitory concentration (IC50) in series [12] amounted to 25 nM; in the series on NIH-3T3 (Mus musculus), 330 nM; in series [15] it was 0.9 nM.

(Values after ChEMBL document CHEMBL1132302, “Identification of pharmacokinetically stable 3, 10-dibromo-8-chlorobenzocycloheptapyridine farnesyl protein transferase inhibitors with potent enzyme and cellular activities” (J Med Chem, 1999).)
